Molecules are shown by their SMILES. ≈ marks a conversion by molar mass, not a printed value.

Series [1] relates to Candida albicans. The experiment in a line: Antifungal activity against fluconazole-resistant Candida albicans 901 assessed as reduction in fungal growth incubated for 24 hrs by serial dilution method. The series is classed as functional. To be noted: Candida albicans, 901, 24 h. The procedure, abridged:
(§1)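 Fluconazole-resistant C. albicans clinical isolates (17# and CaR from AIDS patients; 632, 901, 904 from clinic) tested by CLSI broth dilution MIC in RPMI 1640 buffered to pH 7.0 with MOPS. Compounds dissolved in DMSO, serially diluted to final 0.03–16 or 0.125–64 μg/mL; inoculum 1–5 × 10^3 CFU/mL; 35 °C, 24 h. MIC = lowest concentration inhibiting visible growth; fluconazole and itraconazole as controls.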

Series [2] has as its system Nakaseomyces glabratus. In words: Antifungal activity against Candida glabrata assessed as reduction in fungal growth incubated for 24 hrs by serial dilution method. The class given is functional. The procedure, abridged: (§2)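 MIC by CLSI broth microdilution in RPMI 1640 buffered to pH 7.0 with MOPS. Compounds dissolved in DMSO and serially diluted to final 0.03–16 or 0.125–64 µg/mL. Inoculum 1–5 × 10^3 CFU/mL. Incubation 35 °C, 24 h. Drug-free growth and fungus-free blank controls. MIC is the lowest concentration preventing visible growth.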

In series [3] the test system is Candida albicans. The experiment in a line: Antifungal activity against Candida albicans GIM 2.194 assessed as reduction in fungal growth incubated for 24 hrs by serial dilution method. The class given is functional. To be noted: GIM 2.194, 24 h. The procedure, abridged: as §2
Series [4] has as its system Candida albicans. The experiment in a line: Antifungal activity against fluconazole-resistant Candida albicans CaR assessed as reduction in fungal growth incubated for 24 hrs by serial dilution method. The class given is functional. The procedure, abridged:
as §1

In series [5] the test system is Candida albicans. In words: Antifungal activity against fluconazole-resistant Candida albicans 17 assessed as reduction in fungal growth incubated for 24 hrs by serial dilution method. The class given is functional. To be noted: Candida albicans, 17, 24 h. Put shortly:
as §1

Series [6] relates to Candida albicans. In words: Antifungal activity against fluconazole-resistant Candida albicans 632 assessed as reduction in fungal growth incubated for 24 hrs by serial dilution method. The series is classed as functional. Particulars: Candida albicans, 632, 24 h. Put shortly:
as §1

For series [7], the system named is Candida tropicalis. In words: Antifungal activity against Candida tropicalis GIM 2.183 assessed as reduction in fungal growth incubated for 24 hrs by serial dilution method. The class given is functional. Particulars: GIM 2.183, 24 h. Put shortly: as §2
For series [8], the system named is Candida parapsilosis. In words: Antifungal activity against Candida parapsilosis GIM 2.190 assessed as reduction in fungal growth incubated for 24 hrs by serial dilution method. The class given is functional. Particulars: Lodderomyces parapsilosis, GIM 2.190, 24 h. The procedure, abridged:
as §2

The test system of series [9] is Candida albicans. In words: Antifungal activity against fluconazole-resistant Candida albicans 904 assessed as reduction in fungal growth incubated for 24 hrs by serial dilution method. The series is classed as functional. Particulars: Candida albicans, 904, 24 h. The procedure, abridged: as §1
Series [10] deals with Candida albicans. In words: Antifungal activity against Candida albicans SC5314 assessed as reduction in fungal growth incubated for 24 hrs by serial dilution method. The series is classed as functional. To be noted: SC5314, 24 h. Put shortly: as §2
The nature of series [11]: Cytotoxicity against human A549 cells assessed as cell survival at 0.08 uM/l incubated for 24 hrs by MTT assay relative to control. The series is classed as cell-based. Particulars: read-out: Activity. The procedure, abridged: (§3)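 A549 cells were seeded at 3000 per well in RPMI 1640 and held 16 h at 37 °C, 5% CO2. Medium was then replaced with medium holding DMSO-dissolved compound at final 0.08, 0.4, 2.0 or 10 µM/L and incubated 24 h. MTT was added for 4 h and absorbance read at 490 nm to give survival.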

A short description of series [12]: Cytotoxicity against human A549 cells assessed as cell survival at 10 uM/l incubated for 24 hrs by MTT assay relative to control. The class given is cell-based. Particulars: read-out: Activity. The procedure, abridged: as §3
Series [13] in a line: Cytotoxicity against human A549 cells assessed as cell survival at 2 uM/l incubated for 24 hrs by MTT assay relative to control. The series is classed as cell-based. To be noted: read-out: Activity. The procedure, abridged:
as §3

Series [14] can be described thus: Cytotoxicity against human A549 cells assessed as cell survival at 0.4 uM/l incubated for 24 hrs by MTT assay relative to control. The class given is cell-based. Particulars: read-out: Activity. Put shortly: as §3
Series [15] deals with T1, Lanosterol 14-alpha demethylase (Candida albicans (strain SC5314 / ATCC MYA-2876) (Yeast), UniProt P10613). In words: Inhibition of Candida albicans CYP51 assessed as increase in 14alpha-methyl ergosta-8,24(28)-dien-3beta,6alpha-diol level at 0.015 ug/ml incubated for 18 hrs by GC/MS analysis relative to control. The arrangement: scale not given: the % may be the effect or the level left. Put shortly: (§4)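 C. albicans SC5314 was grown in RPMI 1640 with 0.015 µg/mL compound, or fluconazole 0.25 µg/mL, about 18 h at 30 °C with shaking at 200 rpm. Cells were pelleted and washed with PBS, then saponified 60 min at 80 °C in ethanol/pyrogallol/60% KOH. Nonsaponifiable sterols were extracted three times with heptane and analysed by GC-MS.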
T1 sequence (P10613 whole entry): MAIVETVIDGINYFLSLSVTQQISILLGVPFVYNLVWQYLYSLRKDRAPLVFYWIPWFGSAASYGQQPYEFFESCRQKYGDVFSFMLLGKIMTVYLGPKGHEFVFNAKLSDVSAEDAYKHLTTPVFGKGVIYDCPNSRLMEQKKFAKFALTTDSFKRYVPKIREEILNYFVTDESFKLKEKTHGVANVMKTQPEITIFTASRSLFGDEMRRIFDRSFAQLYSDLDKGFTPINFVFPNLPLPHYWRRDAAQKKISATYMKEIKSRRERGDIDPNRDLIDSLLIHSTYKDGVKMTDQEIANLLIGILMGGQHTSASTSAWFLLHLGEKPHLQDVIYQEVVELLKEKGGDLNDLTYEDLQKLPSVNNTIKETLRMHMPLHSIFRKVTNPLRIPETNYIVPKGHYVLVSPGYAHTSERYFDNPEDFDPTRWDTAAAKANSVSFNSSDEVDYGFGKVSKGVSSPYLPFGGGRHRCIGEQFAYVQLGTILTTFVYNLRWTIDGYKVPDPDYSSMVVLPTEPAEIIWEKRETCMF

Series [16] concerns the target T1, Lanosterol 14-alpha demethylase. The experiment in a line: Inhibition of Candida albicans CYP51 assessed as increase in eburicol level at 0.015 ug/ml incubated for 18 hrs by GC/MS analysis relative to control. The arrangement: scale not given: the % may be the effect or the level left. Put shortly: as §4
Series [17] shares this target. The experiment in a line: Inhibition of Candida albicans CYP51 assessed as increase in sterol level at 0.015 ug/ml incubated for 18 hrs by GC/MS analysis relative to control. The arrangement: scale not given: the % may be the effect or the level left. Put shortly: as §4
The target is the same in series [18]. In words: Inhibition of Candida albicans CYP51 assessed as ergosterol level at 0.015 ug/ml incubated for 18 hrs by GC/MS analysis (reference value: 100%). The arrangement: scale not given: the % may be the effect or the level left. The procedure, abridged: as §4
For series [19] the target is unchanged. In words: Inhibition of Candida albicans CYP51 assessed as increase in lanosterol level at 0.015 ug/ml incubated for 18 hrs by GC/MS analysis relative to control. The arrangement: scale not given: the % may be the effect or the level left. The procedure, abridged:
as §4

As to `O=C(NC(Cn1ccnc1)C(=O)c1ccc(Cl)cc1)c1ccc(-c2ccccc2)cc1F` (stereo not drawn), the MIC in [1] is over 64 µg/mL; in [2], 0.25 µg/mL (≈ 0.558 µM); in series [3], 0.5 µg/mL (≈ 1.12 µM); in series [4], over 64 µg/mL; in series [5] it was over 64 µg/mL; in series [6], over 64 µg/mL. Besides, the minimum inhibitory concentration (MIC) in [7] amounted to 0.06 µg/mL (≈ 0.134 µM); in series [8], 0.125 µg/mL (≈ 0.279 µM); in [9] it was 32 µg/mL (≈ 71.4 µM); in [10] it was 0.06 µg/mL (≈ 0.134 µM).
For `O=C(NC(Cn1ccnc1)C(=O)c1ccc(F)cc1)c1ccc(-c2ccccc2)cc1F` (stereo not drawn), in series [11], the viability at 24 h, 0.08 µM worked out at 100%. Moreover, the MIC is over 64 µg/mL in series [1]; 0.125 µg/mL (≈ 0.29 µM) in series [2]; 0.25 µg/mL (≈ 0.579 µM) in series [3]; 2 µg/mL (≈ 4.64 µM) in [4]; 2 µg/mL (≈ 4.64 µM) in [5]; over 64 µg/mL in [6]. In addition, the MIC in series [7] turned out to be 0.125 µg/mL (≈ 0.29 µM); in series [8] it was 0.125 µg/mL (≈ 0.29 µM); in [9], 8 µg/mL (≈ 18.5 µM); in [10], 0.06 µg/mL (≈ 0.139 µM). The viability at 24 h, 10 µM in series [12] was 86.8%. In [13], the viability at 24 h, 2 µM stood at 100%. Further, the viability at 24 h, 0.4 µM in series [14] amounted to 100%.
As for `O=C(NC(Cn1ccnc1)C(=O)c1ccccc1)c1ccc(-c2ccccc2)cc1` (stereo not drawn), the MIC in series [1] was 0.5 µg/mL (≈ 1.26 µM); in [2], 0.25 µg/mL (≈ 0.632 µM); in [3], 0.125 µg/mL (≈ 0.316 µM); in series [4] it was over 64 µg/mL; in series [5], over 64 µg/mL; in series [6], 2 µg/mL (≈ 5.06 µM). The MIC in [7] is 0.06 µg/mL (≈ 0.152 µM); in [8], 0.125 µg/mL (≈ 0.316 µM); in series [9], 1 µg/mL (≈ 2.53 µM); in [10], 0.06 µg/mL (≈ 0.152 µM).
`O=C(NC(Cn1ccnc1)C(=O)c1ccc(Cl)cc1)c1ccc(-c2ccccc2)c(F)c1` (stereo not drawn): the MIC in [1] was over 64 µg/mL; in series [2], 0.5 µg/mL (≈ 1.12 µM); in series [3], 0.5 µg/mL (≈ 1.12 µM); in series [4], over 64 µg/mL; in series [5] it was over 64 µg/mL; in series [6], over 64 µg/mL. The minimum inhibitory concentration (MIC) in series [7] was 0.06 µg/mL (≈ 0.134 µM); in series [8], 1 µg/mL (≈ 2.23 µM); in series [9] it was over 64 µg/mL; in series [10], 0.06 µg/mL (≈ 0.134 µM).
As for `Cc1ccc(C(=O)C(Cn2ccnc2)NC(=O)c2ccc(-c3ccccc3)c(F)c2)cc1` (stereo not drawn), the viability at 24 h, 0.08 µM in [11] was found to be 100%. In addition, the MIC was determined as 16 µg/mL (≈ 37.4 µM) in series [1]; 0.125 µg/mL (≈ 0.292 µM) in series [2]; 0.06 µg/mL (≈ 0.14 µM) in series [3]; 1 µg/mL (≈ 2.34 µM) in series [4]; 2 µg/mL (≈ 4.68 µM) in series [5]; 16 µg/mL (≈ 37.4 µM) in series [6]. The MIC came out at 0.03 µg/mL (≈ 0.0702 µM) in series [7], 0.125 µg/mL (≈ 0.292 µM) in series [8], 16 µg/mL (≈ 37.4 µM) in [9] and 0.03 µg/mL (≈ 0.0702 µM) in [10]. Besides, in [12], the viability at 24 h, 10 µM was 92.5%. Besides, the Activity is 13.26% in [15]; 9.56% in [16]; 3.04 to 5.85% in [17]; 41.99% in series [18]; 23.17% in series [19]. Moreover, the viability at 24 h, 2 µM in series [13] was 97%. For the same compound, in [14], the viability at 24 h, 0.4 µM is 100%.

These data come from ChEMBL document CHEMBL4406852, “Combating fluconazole-resistant fungi with novel β-azole-phenylacetone derivatives” (Eur J Med Chem, 2019).
